Experiments:
Hepatitis C virus [1] = assay: Inhibition of HCV subtype 1b NS5B Cdelta21 RNA dependent RNA polymerase expressed in Escherichia coli JM109 assessed as inhibition of [alpha32P]CTP incorporation after 1 hr by scintillation assay; design: species or system Hepatitis C virus subtype 1b; conditions: JM 109, 1 h
Hepatitis C virus [2] = assay: Antiviral activity against HCV infected in human hepatoma cells; type: functional, organism-based, Hepacivirus hominis
[3] = AUC (0 to 24 hrs) in rat at 10 mg/kg, po; type: ADME, organism-based; design: time < 24 hr, dose 10 mg/kg, route oral; conditions: plasma
[4] = Permeability from apical to basal side of human Caco2 cells; type: ADME, cell-based; conditions: Caco-2, read-out: permeability
[5] = Drug uptake in rat liver at 10 mg/kg, po after 6 hrs; type: ADME, organism-based; design: dose 10 mg/kg, route oral; conditions: read-out: Drug uptake
Procedure, shortened: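 Rats dosed orally at 10 mg/kg; liver tissue concentration measured 6 h after dosing, reported in ng/g.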

[6] = AUC (0 to 24 hrs) in dog at 2 mg/kg, po; type: ADME, organism-based, Canis lupus familiaris; design: time < 24 hr, dose 2 mg/kg, route oral; conditions: plasma
[7] = Clearance in human hepatocytes assessed per million cells; type: ADME, cell-based, Hepatocyte; conditions: read-out: CLH
Cytochrome P450 2D6 [8] = target: T1, Cytochrome P450 2D6 (Homo sapiens, UniProt P10635); assay: Inhibition of CYP2D6 co-incubated with substrate; type: ADME
T1 sequence (P10635 whole entry): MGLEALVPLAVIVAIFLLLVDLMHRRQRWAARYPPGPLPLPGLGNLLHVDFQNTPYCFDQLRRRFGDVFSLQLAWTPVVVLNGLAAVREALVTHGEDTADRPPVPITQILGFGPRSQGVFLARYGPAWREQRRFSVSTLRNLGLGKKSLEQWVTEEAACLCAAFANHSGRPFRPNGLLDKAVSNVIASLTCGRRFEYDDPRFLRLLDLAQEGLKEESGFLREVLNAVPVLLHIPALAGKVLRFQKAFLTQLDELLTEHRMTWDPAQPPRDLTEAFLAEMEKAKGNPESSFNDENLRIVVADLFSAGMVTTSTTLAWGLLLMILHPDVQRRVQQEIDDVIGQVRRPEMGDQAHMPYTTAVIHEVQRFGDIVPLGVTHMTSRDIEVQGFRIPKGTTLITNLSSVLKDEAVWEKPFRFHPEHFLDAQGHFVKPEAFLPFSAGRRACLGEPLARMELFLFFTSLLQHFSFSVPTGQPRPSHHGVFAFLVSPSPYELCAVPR

Cytochrome P450 3A4 [9] = target: T2, Cytochrome P450 3A4 (Homo sapiens, UniProt P08684); assay: Inhibition of CYP3A4 co-incubated with substrate; type: ADME
T2 sequence (P08684 whole entry): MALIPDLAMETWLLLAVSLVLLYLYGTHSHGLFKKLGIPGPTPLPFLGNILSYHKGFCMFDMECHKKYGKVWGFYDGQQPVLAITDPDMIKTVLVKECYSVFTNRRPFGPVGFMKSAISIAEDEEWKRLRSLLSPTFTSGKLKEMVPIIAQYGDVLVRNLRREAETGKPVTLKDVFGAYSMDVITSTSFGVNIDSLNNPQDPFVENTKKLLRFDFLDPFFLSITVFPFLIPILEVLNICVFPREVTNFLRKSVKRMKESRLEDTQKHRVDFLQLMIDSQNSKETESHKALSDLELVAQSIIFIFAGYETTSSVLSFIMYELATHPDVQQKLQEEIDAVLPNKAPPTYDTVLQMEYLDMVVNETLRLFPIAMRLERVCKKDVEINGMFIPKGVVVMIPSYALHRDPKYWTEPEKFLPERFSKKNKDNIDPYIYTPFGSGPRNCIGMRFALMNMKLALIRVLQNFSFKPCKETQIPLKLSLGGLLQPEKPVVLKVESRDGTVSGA

Cytochrome P450 2C9 [10] = target: T3, Cytochrome P450 2C9 (Homo sapiens, UniProt P11712); assay: Inhibition of CYP2C9 co-incubated with substrate; type: ADME
T3 sequence (P11712 whole entry): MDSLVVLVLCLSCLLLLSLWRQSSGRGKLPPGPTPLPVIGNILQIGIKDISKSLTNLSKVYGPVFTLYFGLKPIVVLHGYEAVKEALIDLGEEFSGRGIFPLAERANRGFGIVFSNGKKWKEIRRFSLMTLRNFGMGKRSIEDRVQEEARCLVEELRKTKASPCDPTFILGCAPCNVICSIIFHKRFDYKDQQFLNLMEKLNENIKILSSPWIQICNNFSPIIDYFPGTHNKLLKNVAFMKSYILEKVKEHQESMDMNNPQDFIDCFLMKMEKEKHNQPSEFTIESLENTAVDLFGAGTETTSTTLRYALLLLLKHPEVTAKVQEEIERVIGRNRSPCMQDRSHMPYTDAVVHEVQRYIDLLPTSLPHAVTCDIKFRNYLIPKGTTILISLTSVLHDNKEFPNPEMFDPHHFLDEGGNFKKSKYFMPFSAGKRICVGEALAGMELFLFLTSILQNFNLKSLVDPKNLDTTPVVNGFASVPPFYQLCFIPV

Cytochrome P450 2C19 [11] = target: T4, Cytochrome P450 2C19 (Homo sapiens, UniProt P33261); assay: Inhibition of CYP2C19 co-incubated with substrate; type: ADME
T4 sequence (P33261 whole entry): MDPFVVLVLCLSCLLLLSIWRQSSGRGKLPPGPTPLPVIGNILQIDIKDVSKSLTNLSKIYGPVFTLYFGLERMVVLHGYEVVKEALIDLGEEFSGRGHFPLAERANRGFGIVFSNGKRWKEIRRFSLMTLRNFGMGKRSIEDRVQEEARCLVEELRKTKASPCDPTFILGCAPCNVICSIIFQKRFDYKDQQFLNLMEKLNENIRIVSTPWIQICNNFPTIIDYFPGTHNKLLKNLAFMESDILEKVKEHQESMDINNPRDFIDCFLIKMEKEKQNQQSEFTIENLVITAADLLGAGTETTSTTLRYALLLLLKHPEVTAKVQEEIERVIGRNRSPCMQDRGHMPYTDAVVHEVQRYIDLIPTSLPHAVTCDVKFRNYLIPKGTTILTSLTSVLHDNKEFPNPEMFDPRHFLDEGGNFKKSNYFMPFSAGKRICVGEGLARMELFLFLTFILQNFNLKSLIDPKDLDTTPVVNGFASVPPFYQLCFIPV

Cytochrome P450 2D6 [12] = target: T1, Cytochrome P450 2D6; assay: Inhibition of CYP2D6 preincubated prior to substrate addition; type: ADME
Cytochrome P450 3A4 [13] = target: T2, Cytochrome P450 3A4; assay: Inhibition of CYP3A4 preincubated prior to substrate addition; type: ADME
Cytochrome P450 2C9 [14] = target: T3, Cytochrome P450 2C9; assay: Inhibition of CYP2C9 preincubated prior to substrate addition; type: ADME
Cytochrome P450 2C19 [15] = target: T4, Cytochrome P450 2C19; assay: Inhibition of CYP2C19 preincubated prior to substrate addition; type: ADME
[16] = target: Voltage-gated inwardly rectifying potassium channel KCNH2 (Homo sapiens, UniProt Q12809); assay: Inhibition of human ERG at 10 uM by efflux assay
Chain of Voltage-gated inwardly rectifying potassium channel KCNH2 (Q12809 whole entry): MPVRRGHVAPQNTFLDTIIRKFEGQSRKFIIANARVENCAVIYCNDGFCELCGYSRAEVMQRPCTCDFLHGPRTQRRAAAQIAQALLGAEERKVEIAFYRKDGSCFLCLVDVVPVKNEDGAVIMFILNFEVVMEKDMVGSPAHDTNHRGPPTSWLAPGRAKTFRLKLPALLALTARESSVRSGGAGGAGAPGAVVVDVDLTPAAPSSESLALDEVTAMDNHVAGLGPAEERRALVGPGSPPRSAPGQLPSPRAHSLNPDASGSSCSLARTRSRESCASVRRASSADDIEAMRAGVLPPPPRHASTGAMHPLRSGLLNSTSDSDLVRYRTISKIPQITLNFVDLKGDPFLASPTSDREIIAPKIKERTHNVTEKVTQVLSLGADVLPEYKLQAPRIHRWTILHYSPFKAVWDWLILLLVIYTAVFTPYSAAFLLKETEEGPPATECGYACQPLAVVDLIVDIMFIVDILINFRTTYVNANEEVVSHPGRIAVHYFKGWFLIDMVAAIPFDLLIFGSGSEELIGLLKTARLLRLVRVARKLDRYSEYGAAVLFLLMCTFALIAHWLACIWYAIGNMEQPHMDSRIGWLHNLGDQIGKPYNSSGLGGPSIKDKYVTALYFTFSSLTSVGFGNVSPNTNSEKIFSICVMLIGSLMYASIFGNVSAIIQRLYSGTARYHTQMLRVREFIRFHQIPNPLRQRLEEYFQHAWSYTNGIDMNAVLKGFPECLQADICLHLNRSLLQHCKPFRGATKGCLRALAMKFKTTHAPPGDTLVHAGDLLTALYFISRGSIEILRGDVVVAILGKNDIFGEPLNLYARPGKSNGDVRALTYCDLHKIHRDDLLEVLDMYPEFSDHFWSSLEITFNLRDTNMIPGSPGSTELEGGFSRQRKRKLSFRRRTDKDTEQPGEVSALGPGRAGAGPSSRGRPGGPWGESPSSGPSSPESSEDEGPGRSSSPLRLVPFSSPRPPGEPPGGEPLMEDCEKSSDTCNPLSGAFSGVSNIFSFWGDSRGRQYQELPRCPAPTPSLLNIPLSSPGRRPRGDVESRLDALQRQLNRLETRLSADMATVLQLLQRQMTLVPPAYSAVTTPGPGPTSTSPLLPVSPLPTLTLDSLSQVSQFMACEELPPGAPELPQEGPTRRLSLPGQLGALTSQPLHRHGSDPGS

SMILES | IC50 (Hepatitis C virus [1]) [nM] | EC50 (Hepatitis C virus [2]) [nM] | AUC(0-t) at 24 h [3] [µM·h] | further results
CCOc1ccc2c(c1)c(-c1ccc[nH]c1=O)c(C(=O)O)n2Cc1cc(F)ccc1F | 79 | 100 | – | –
Cc1cc2c(-c3ccc[nH]c3=O)c(C(=O)NS(=O)(=O)C3CC3)n(Cc3cc(F)ccc3F)c2cc1C(F)(F)F | 7 | 280 | 0.69 | –
CCc1ccc2c(c1)c(-c1ccc[nH]c1=O)c(C(=O)NS(C)(=O)=O)n2Cc1cc(F)ccc1F | 6 | 150 | 72 | –
Cc1ccc2c(c1)c(-c1ccc[nH]c1=O)c(C(=O)NS(=O)(=O)C(C)C)n2Cc1cc(F)ccc1F | 7 | 90 | 6.8 | –
Cc1ccc(Cn2c(C(=O)O)c(-c3ccc[nH]c3=O)c3cc(C(F)(F)F)ccc32)c(C)c1 | 16 | 100 | – | –
Nc1cc(Cn2c(C(=O)O)c(-c3ccc[nH]c3=O)c3cc(Br)ccc32)ccn1 | 47 | 100 | – | –
Nc1cc(Cn2c(C(=O)O)c(-c3ccc[nH]c3=O)c3cc(O)ccc32)ccn1 | > 20000 | 100 | – | –
CCc1ccc2c(c1)c(-c1ccc[nH]c1=O)c(C(=O)NS(=O)(=O)C(C)C)n2Cc1cc(F)ccc1F | 5 | 100 | 0.8 | –
CCc1ccc2c(c1)c(-c1ccc[nH]c1=O)c(C(=O)NS(=O)(=O)CC)n2Cc1cc(F)ccc1F | 6 | 80 | 4.6 | –
Nc1cc(Cn2c(C(=O)O)c(-c3ccc[nH]c3=O)c3cc(C4CC4)ccc32)ccn1 | 65 | 100 | – | –
Cc1ccc2c(c1)c(-c1ccc[nH]c1=O)c(C(=O)O)n2Cc1cc(F)ccc1F | 8 | 1100 | – | –
COc1ccc2c(c1)c(-c1ccc[nH]c1=O)c(C(=O)O)n2Cc1cc(F)ccc1F | 15 | 100 | – | –
Cc1cccc(Cn2c(C(=O)O)c(-c3ccc[nH]c3=O)c3cc(C(F)(F)F)ccc32)c1F | 5 | 100 | – | –
O=C(O)c1c(-c2ccc[nH]c2=O)c2cc(Br)ccc2n1Cc1cc(F)ccc1F | 3 | 100 | – | –
CC(C)(C)c1ccc2c(c1)c(-c1ccc[nH]c1=O)c(C(=O)NS(=O)(=O)C1CC1)n2Cc1cc(F)ccc1F | 6 | 50 | 8 | –
Nc1cc(Cn2c(C(=O)O)c(-c3ccc[nH]c3=O)c3cc(-c4cccc(=O)[nH]4)ccc32)ccn1 | 7000 | 100 | – | –
O=C(O)c1c(-c2ccc[nH]c2=O)c2cc(C(F)(F)F)ccc2n1Cc1ccc(OC(F)F)cc1 | 67 | 100 | – | –
Nc1cc(Cn2c(C(=O)O)c(-c3ccc[nH]c3=O)c3cc(C(F)(F)F)ccc32)ccn1 | 17 | 100 | < 0.1 | –
CC(=O)c1ccc2c(c1)c(-c1ccc[nH]c1=O)c(C(=O)O)n2Cc1ccnc(N)c1 | 330 | 100 | – | –
O=C(O)c1c(-c2ccc[nH]c2=O)c2cc(OC(F)(F)F)ccc2n1Cc1cc(F)ccc1F | 24 | 100 | – | –
Cc1ccccc1Cn1c(C(=O)O)c(-c2ccc[nH]c2=O)c2cc(C(F)(F)F)ccc21 | 9 | 100 | – | –
O=C(O)c1c(-c2ccc[nH]c2=O)c2cc(C(F)(F)F)ccc2n1Cc1ccccc1F | 9 | 100 | – | –
COc1ccc(Cn2c(C(=O)O)c(-c3ccc[nH]c3=O)c3cc(C(F)(F)F)ccc32)cc1 | 25 | 100 | – | –
CC1(c2ccc3c(c2)c(-c2ccc[nH]c2=O)c(C(=O)NS(=O)(=O)C2CC2)n3Cc2cc(F)ccc2F)CC1 | 6 | 600 | 11 | –
CS(=O)(=O)c1ccc2c(c1)c(-c1ccc[nH]c1=O)c(C(=O)O)n2Cc1ccnc(N)c1 | 1400 | 100 | – | –

SMILES | IC50 (Hepatitis C virus [1]) [nM] | EC50 (Hepatitis C virus [2]) [nM] | AUC(0-t) at 24 h [3] [µM·h] | further results
Nc1cc(Cn2c(C(=O)O)c(-c3ccc[nH]c3=O)c3c(Br)cccc32)ccn1 | 4000 | 100 | – | –
CCc1ccc2c(c1)c(-c1ccc[nH]c1=O)c(C(=O)O)n2Cc1cc(F)ccc1F | 4 | 100 | – | –
CCc1cc2c(-c3ccc[nH]c3=O)c(C(=O)NS(=O)(=O)C3CC3)n(Cc3cc(F)ccc3F)c2cc1F | 5 | 60 | 6.4 | –
C#Cc1ccc2c(c1)c(-c1ccc[nH]c1=O)c(C(=O)O)n2Cc1ccnc(N)c1 | 48 | 100 | – | –
CCc1ccc2c(c1)c(-c1ccc[nH]c1=O)c(C(=O)NS(=O)(=O)C1CC1)n2Cc1cc(F)ccc1F | 3 | 60 | 12 | –
Nc1cc(Cn2c(C(=O)O)c(-c3ccc[nH]c3=O)c3cc(Cl)ccc32)ccn1 | 53 | – | – | –
O=C(NS(=O)(=O)C1CC1)c1c(-c2ccc[nH]c2=O)c2cc(C(F)(F)F)c(F)cc2n1Cc1cc(F)ccc1F | 7 | 280 | – | –
O=C(O)c1c(-c2ccccc2F)c2cc(Cl)ccc2n1Cc1ccccc1 | – | > 100000 | – | –
CC/C=C/c1ccc2c(c1)c(-c1ccc[nH]c1=O)c(C(=O)O)n2Cc1cc(F)ccc1F | 150 | 100 | – | –
Cc1cc2c(-c3ccc[nH]c3=O)c(C(=O)NS(=O)(=O)C3CC3)n(Cc3cc(F)ccc3F)c2cc1Cl | 5 | 150 | – | –
CC1(c2ccc3c(c2)c(-c2ccc[nH]c2=O)c(C(=O)O)n3Cc2cc(F)ccc2F)CC1 | 9 | 100 | – | –
Cc1ccc2c(c1)c(-c1ccc[nH]c1=O)c(C(=O)NS(=O)(=O)C1CC1)n2Cc1cc(F)ccc1F | 6 | 90 | 9.1 | –
O=C(O)c1c(-c2ccc[nH]c2=O)c2cc(C(F)(F)F)ccc2n1Cc1ccc(F)cc1F | 25 | 100 | – | –
Nc1cc(Cn2c(C(=O)O)c(-c3ccc[nH]c3=O)c3c(Cl)c(Cl)ccc32)ccn1 | 750 | 100 | – | –
O=C(NS(=O)(=O)C1CC1)c1c(-c2ccc[nH]c2=O)c2cc(C(F)(F)F)ccc2n1Cc1cc(F)ccc1F | 3 | 50 | 4.8 | –
CCS(=O)(=O)NC(=O)c1c(-c2ccc[nH]c2=O)c2cc(C)ccc2n1Cc1cc(F)ccc1F | 10 | 200 | 11 | –
O=C(O)c1c(-c2ccc[nH]c2=O)c2cc(C(F)(F)F)ccc2n1Cc1cc(F)ccc1F | 4 | 100 | – | –
Cc1ccc2c(c1)c(-c1ccc[nH]c1=O)c(C(=O)NS(C)(=O)=O)n2Cc1cc(F)ccc1F | 7 | 490 | 22 | –
Cc1cc2c(-c3ccc[nH]c3=O)c(C(=O)NS(=O)(=O)C3CC3)n(Cc3cc(F)ccc3F)c2cc1F | 8 | 20 | 14 | Papp A→B [4]: 3.5 ×10⁻⁶ cm/s; concentration at 6 h [5]: 5850 ng/g; AUC(0-t) at 24 h [6]: 8 µM·h; hepatocyte CLint [7]: < 1 µL/min/1e6 cells; IC50 (Cytochrome P450 2D6 [8]): > 20000 nM; IC50 (Cytochrome P450 3A4 [9]): > 20000 nM; IC50 (Cytochrome P450 2C9 [10]): > 20000 nM; IC50 (Cytochrome P450 2C19 [11]): > 20000 nM; IC50 (Cytochrome P450 2D6 [12]): > 20000 nM; IC50 (Cytochrome P450 3A4 [13]): > 20000 nM; IC50 (Cytochrome P450 2C9 [14]): > 20000 nM; IC50 (Cytochrome P450 2C19 [15]): > 20000 nM; inhibition (INH) [16]: Not Active
NC(=O)c1ccc(F)c(Cn2c(C(=O)O)c(-c3ccc[nH]c3=O)c3cc(C(F)(F)F)ccc32)c1 | 7 | 100 | – | –
O=C(NS(=O)(=O)C1CC1)c1c(-c2ccc[nH]c2=O)c2cc(CC(F)(F)F)ccc2n1Cc1cc(F)ccc1F | 7 | 230 | 0.67 | –
O=C(O)c1c(-c2ccc[nH]c2=O)c2cc(CC(F)(F)F)ccc2n1Cc1cc(F)ccc1F | 8 | 100 | – | –
Nc1cc(Cn2c(C(=O)O)c(-c3ccc[nH]c3=O)c3cc(Cl)c(Cl)cc32)ccn1 | 47 | 100 | – | –
Nc1cc(Cn2c(C(=O)O)c(-c3ccc[nH]c3=O)c3cc(OC(F)(F)F)ccc32)ccn1 | 16 | 100 | – | –
CC(C)(C)c1ccc2c(c1)c(-c1ccc[nH]c1=O)c(C(=O)O)n2Cc1cc(F)ccc1F | 8 | 100 | – | –

Source: ChEMBL document CHEMBL2010765, “Structure-activity relationship (SAR) development and discovery of potent indole-based inhibitors of the hepatitis C virus (HCV) NS5B polymerase” (J Med Chem, 2012)
